One block for each compound: values may come before it.
What was measured:
[1] = Plasma levels in nu/nu mice given 4-HPR/LXS with or without ketoconazole; format: in vivo, athymic nude (nu/nu) mice
Outline: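 Athymic nude mice, 5–6 weeks old, were gavaged with test compound in lipid-matrix powder slurried in sterile water, 180 mg·kg−1 per day in two divided doses, alone or with ketoconazole at increasing doses. Killed 4 h after the ninth dose. Plasma from isoflurane cardiac-puncture blood, collected in the dark, was analysed by HPLC. Three mice per condition; mean ± SD.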

[2] = Plasma levels in neuroblastoma patients given 4-HPR/LXS oral powder; format: in vivo; conditions: human, 595 mg/m2 per day
Outline: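 Three relapsed/refractory neuroblastoma patients received oral lipid-matrix powder, 595 mg·m−2 per day given twice daily 12 h apart. On day 6 of cycle 1, venous blood was drawn just before the morning dose and every 2 h to 8 h. Samples went into foil-wrapped heparinized tubes, were centrifuged immediately, stored at −80°C and handled in the dark. Plasma was assayed by HPLC.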

[3] = beagle dogs, single 10 mg/kg dose of the capsules; ref Liu et al., 2007; cited from earlier work
[4] = 4-HPR and 4-MPR metabolism kinetics in pooled mouse liver microsomes; format: in vitro ADME; conditions: pH 7.4
Outline: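 Pooled mouse liver microsomes at 0.5 mg protein·mL−1 with NADPH-generating solutions in 0.1 M potassium phosphate, pH 7.4, preincubated 20 min at 37°C. Substrate added at a range of concentrations and shaken 60 min at 37°C. Stopped with ice-cold acetonitrile plus internal standard, centrifuged, and supernatant analysed by reverse-phase HPLC. Michaelis–Menten constants for product formation derived.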

human CYP3A4 = human CYP3A4 (Homo sapiens, UniProt P08684); test: Formation of 4-oxo-4-HPR from 4-HPR in human CYP3A4 isoenzyme microsomes; format: in vitro ADME; conditions: 4-HPR 10 µM, NADPH generating system
human CYP3A4, sequence (P08684 whole entry): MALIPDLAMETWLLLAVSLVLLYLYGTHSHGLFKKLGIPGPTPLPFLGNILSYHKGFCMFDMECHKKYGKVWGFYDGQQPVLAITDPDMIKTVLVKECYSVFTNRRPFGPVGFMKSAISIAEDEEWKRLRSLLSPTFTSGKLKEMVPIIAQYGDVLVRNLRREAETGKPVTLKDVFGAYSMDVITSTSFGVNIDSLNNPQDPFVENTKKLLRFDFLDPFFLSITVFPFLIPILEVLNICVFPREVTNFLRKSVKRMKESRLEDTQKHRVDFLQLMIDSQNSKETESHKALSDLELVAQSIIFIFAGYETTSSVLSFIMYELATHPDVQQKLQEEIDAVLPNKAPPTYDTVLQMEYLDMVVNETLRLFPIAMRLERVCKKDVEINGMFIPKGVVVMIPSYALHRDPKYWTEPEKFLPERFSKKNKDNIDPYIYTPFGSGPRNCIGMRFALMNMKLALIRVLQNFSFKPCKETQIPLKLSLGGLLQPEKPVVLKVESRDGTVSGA

human cancer cell lines = conditions: variety of human cancer cell lines in vitro; ref Delia et al., 1993; Mariotti et al., 1994; Kalemkerian et al., 1995; Oridate et al., 1996; O'Donnell et al., 2002; cited from earlier work
[5] = paediatric phase I study, neuroblastoma patients; ref Villablanca et al., 2006; cited from earlier work
[6] = Plasma levels in NOD/SCID mice given 4-HPR/LXS with or without ketoconazole; format: in vivo
Outline: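 NOD/SCID mice, 5–6 weeks old, were gavaged with 180 mg·kg−1 per day test compound (lipid-matrix powder slurried in water, two divided doses), alone or with ketoconazole. The dose-ranging arm was sampled 4 h after the ninth dose, the 25 mg·kg−1 arm 4 h after the fifth dose. Light-protected cardiac-puncture plasma was analysed by HPLC. Cohorts of three; mean ± SD.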

[7] = test system: 4-oxo-4-HPR formation in pooled mouse liver microsomes (MLM); test: Effect of CYP enzyme inhibitors on 4-oxo-4-HPR formation from 4-HPR in MLM; format: in vitro ADME; conditions: inhibitor 10 µM, 4-HPR 25 µM, 60 min
Outline: (§1)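 Pooled liver microsomes (0.5 mg protein·mL−1) were preincubated 20 min at 37°C, pH 7.4 phosphate buffer, with the NADPH-generating system and a CYP2C8, 2C9 or 3A4 inhibitor or no inhibitor. Then 25 µM substrate was added for 60 min at 37°C. Acetonitrile/internal-standard quench, centrifugation, and HPLC quantitation of 4-oxo product followed. Performed in triplicate.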

CYP3A4 = conditions: inhibits other CYP isoforms at higher concentrations; ref Jia and Liu, 2007; cited from earlier work
[8] = test system: 4-oxo-4-HPR formation in pooled human liver microsomes (HLM); test: Effect of CYP enzyme inhibitors on 4-oxo-4-HPR formation from 4-HPR in HLM; format: in vitro ADME; conditions: inhibitor 10 µM, 4-HPR 25 µM, 60 min
Outline: as §1

SMILES: CC1=C(/C=C/C(C)=C/C=C/C(C)=C/C(=O)Nc2ccc(O)cc2)C(C)(C)CCC1 [4-HPR, N-(4-hydroxyphenyl)retinamide]
concentration at 4 h ([1]; athymic nude (nu/nu), mouse, plasma, oral, 180 mg/kg per day): 14.5 µM | Increase of plasma level over control (4-HPR without ketoconazole) ([1]; nu/nu mice, + ketoconazole 75 mg/kg, P < 0.01): 2.2 fold | concentration at 0 h [2]: 7.04 ± 4.75 µM | concentration at 2 h [2]: 9.69 ± 7.3 µM | concentration at 4 h [2]: 12.8 µM | concentration at 6 h [2]: 13.1 ± 8.5 µM | concentration at 8 h [2]: 8.55 ± 6.42 µM | Oral bioavailability [3]: approximately 16% | Km at 60 min [4]: 25.8 µM | 4-oxo-4-HPR concentrations formed from 4-HPR (human CYP3A4): increased in a time-dependent manner | Concentrations exhibiting cytotoxic activity (human cancer cell lines): 1 to 10 µM | Maximum tolerated dose [5]: 2450 mg·m^−2 per day | Increase of plasma level over control (4-HPR without ketoconazole) ([6]; + ketoconazole 18.75 mg/kg, P < 0.01): 3.4 fold | Increase of plasma level over control (4-HPR without ketoconazole) ([6]; + ketoconazole 25 mg/kg, 4 h after fifth dose, Fig 4C): twofold

Reduction of 4-oxo-4-HPR formation from 4-HPR alone [7]: 40.9%
SMILES: OC(Cn1cncn1)(Cn1cncn1)c1ccc(F)cc1F [fluconazole]

Reduction of 4-oxo-4-HPR formation from 4-HPR alone [7]: 96.5% | Reduction of 4-oxo-4-HPR formation from 4-HPR alone [8]: 33.7%
SMILES: CC(=O)N1CCN(c2ccc(OCC3COC(Cn4ccnc4)(c4ccc(Cl)cc4Cl)O3)cc2)CC1 (stereo not drawn) [ketoconazole]
Concentrations at which specific for CYP3A4 (CYP3A4): up to 1 µM
